Reference: PubChem BioAssay
Active and inactive are the calls of the source.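 The calls were made as follows, unless noted: active = compounds giving at least 50% inhibition in the cell-based MKP-3 phosphatase rescue imaging test; inactive = the rest.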

Key:
[1] = inhibitors of TNFa-induced NFkB p65 translocation, primary screen, imaging, HUVEC, MLSMR starter and 10KST1 sets (AID 438;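 active = inhibition above 20% together with a positive visual image hit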;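 also: compound added about 3h40 before a 20 min TNFalpha stimulation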;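 as to inhibition: signal is the nuclear over cytoplasmic p65 intensity ratio per well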); details: HUVEC TNFa-induced p65 nuclear translocation; cell count: measured here: nuclei count (cytotoxicity indicator), at 2.08 µM; inhibition: at 2 µM, stronger effect = higher value, 0% TNFa-plus-vehicle, 100% no-TNFa wells
[2] = endothelial E-selectin expression blockers – imaging, HUVEC, immunofluorescence, MLSMR starter and 10KST1 sets, primary screen (AID 487;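 active = visually confirmed hit in the image check and inhibition above 20%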;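 as to inhibition: signal is fraction of cell area covered by stained E-selectin grains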;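 as to nuclei count: 100% = median nuclei count of all wells on the same plate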); details: HUVEC TNFalpha-induced E-selectin immunofluorescence imaging, at 2 µM; inhibition: stronger effect = higher value; nuclei count: measured here: cell number, toxicity
[3] = Primary imaging screen for DUSP6 inhibitors that restore phospho-Erk in transfected HeLa cells, chemical complementation (AID 609); details: HeLa MKP-3 transfected, phospho-Erk imaging KS statistic, at 10 µM, cells stimulated with TPA for 15 min;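 as to inhibition: phospho-Erk level distribution per well compared with pooled transfected vehicle control wells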
[4] = biological target: Dual specificity protein phosphatase 6 (Homo sapiens) (UniProt Q16828); assay: as above; details: HeLa MKP-3 transfected, phospho-Erk imaging KS statistic; at 10 µM; stronger effect = higher value; cells stimulated with TPA for 15 min
[5] = biological target: Voltage-gated potassium channel subunit beta-2 (Rattus norvegicus) (UniProt P62483); assay: inhibitors of rat Kvbeta2 reductase activity – biochemical, NADPH fluorescence, primary screen (AID 622;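 active = fluorescence slope higher than the sample average by over 3 SD, cut at about -0.22 in these data, passing the limit was not always enough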;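 also: slope of raw intensity against log time taken from 70 to 1610 s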); details: recombinant KvBeta, 4-cyanobenzaldehyde reduction, at 10 µM, stronger effect = higher value
[6] = biological target: Voltage-gated potassium channel subunit beta-2 (Rattus norvegicus) (UniProt P62483); assay: enhancers of rat Kvbeta2 NADPH turnover – biochemical, NADPH fluorescence, primary screen (AID 623;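 active = NADPH fluorescence slope more negative than the mean of all samples by about 3 SD, 99.7% confidence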;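 also: fluorescence intensity change per second fitted from 20 to 320 s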); details: Recombinant KvBeta, NADPH fluorescence decrease slope, 10 min; at 10 µM; stronger effect = lower value
[7] = biological target: Muscarinic acetylcholine receptor M4 (Homo sapiens) (UniProt P08173); assay: M4-linked GIRK flux change, two-sided – cell-based, HEK293 M4/GIRK, thallium flux, BTC-AM, M4 allosteric agonist project, primary screen (AID 625;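 active = fluorescence slope after compound addition differing from the mean of all tested samples at 99.7% confidence, mostly higher but some lower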;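 also: thallium influx through GIRK channels coupled to M4 in HEK293 cells with BTC-AM dye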); details: at 10 µM, actives lie on both sides
Summary of the method: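 Material – HEK293 cells with M4 receptor and GIRK channels · Buffer or medium – pH 7.3 thallium assay buffer · Doses – one dose, 10 µM final · Timing – cells overnight at 37 °C, BTC-AM loading 1 h, reads 2 min total · Measured by – kinetic fluorescence with BTC-AM dye · Controls – carbachol and DMSO controls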

[8] = inhibitors of larval lipid processing in zebrafish, primary screen, whole organism, PED6 fluorescence, gall bladder and intestine (AID 686;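 active = a full or partial loss of lipid-probe fluorescence in the fish gall bladder, intestine or both, judged by eye; inactive = no fluorescence loss, or compound toxic to the fish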;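 also: larvae 5 to 7 days old with five fish per well; signal comes from phospholipase A2 cleavage of quenched PED6 carried via bile; overnight exposure to compound and PED6 before scoring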); details: Zebrafish larvae PED6 lipid processing, fluorescence scoring; screened at 20 µM (by protocol)
Summary of the method: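 system = live zebrafish larvae aged 5-7 days, whole organism | probe or stimulus = ingested quenched lipid PED6 at 100 nM | doses = 20 µM single dose | timing = overnight exposure | detection = fluorescence microscopy with visual scoring of gall bladder and intestine | read-out = visual per-well fluorescence inhibition score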

[9] = loss of swimming-algae plug formation – whole organism, Chlamydomonas reinhardtii, WT vs cilia-less mutant, absorbance, 96-well, primary screen (AID 463189;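 active = inhibition at or above 50% relative to wild type and mutant plate controls; inactive = inhibition below 50%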;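 also: 0% = wild type cc124 cells in DMSO and 100% = ciliumless bld1 mutant cells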); details: Chlamydomonas reinhardtii gravitaxis, OD600 absorbance, 2 days; at 10 µM; stronger effect = higher value
[10] = measured here: cell density z-score
[11] = measured here: nuclear c-Myc green intensity z-score
[12] = measured here: nuclear pErk red intensity z-score, stronger effect = higher value

Sequence of Muscarinic acetylcholine receptor M4 (Homo sapiens) (P08173 whole entry, looked up): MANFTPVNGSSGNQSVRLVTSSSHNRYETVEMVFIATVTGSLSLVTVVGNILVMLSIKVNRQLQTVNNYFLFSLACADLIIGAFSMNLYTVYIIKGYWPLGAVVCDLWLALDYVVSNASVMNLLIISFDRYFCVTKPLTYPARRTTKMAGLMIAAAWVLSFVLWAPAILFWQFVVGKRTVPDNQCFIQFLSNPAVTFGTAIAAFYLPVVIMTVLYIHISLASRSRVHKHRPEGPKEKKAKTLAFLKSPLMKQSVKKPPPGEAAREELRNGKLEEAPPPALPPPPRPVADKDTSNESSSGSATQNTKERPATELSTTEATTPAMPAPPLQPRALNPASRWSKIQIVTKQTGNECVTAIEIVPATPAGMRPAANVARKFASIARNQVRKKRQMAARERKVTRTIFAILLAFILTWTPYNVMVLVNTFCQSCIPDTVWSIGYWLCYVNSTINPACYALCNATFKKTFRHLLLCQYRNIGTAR
Sequence of Voltage-gated potassium channel subunit beta-2 (Rattus norvegicus) (P62483 whole entry, looked up): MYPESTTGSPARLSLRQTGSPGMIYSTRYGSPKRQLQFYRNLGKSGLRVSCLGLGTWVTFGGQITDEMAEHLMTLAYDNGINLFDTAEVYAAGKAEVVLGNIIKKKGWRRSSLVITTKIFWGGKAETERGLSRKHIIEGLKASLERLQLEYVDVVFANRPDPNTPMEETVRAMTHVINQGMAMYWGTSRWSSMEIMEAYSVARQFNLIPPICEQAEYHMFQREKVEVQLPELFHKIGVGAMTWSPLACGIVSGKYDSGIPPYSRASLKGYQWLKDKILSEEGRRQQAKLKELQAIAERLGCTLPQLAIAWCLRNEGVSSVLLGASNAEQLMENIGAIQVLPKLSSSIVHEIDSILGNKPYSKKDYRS
Sequence of Dual specificity protein phosphatase 6 (Homo sapiens) (Q16828 whole entry, looked up): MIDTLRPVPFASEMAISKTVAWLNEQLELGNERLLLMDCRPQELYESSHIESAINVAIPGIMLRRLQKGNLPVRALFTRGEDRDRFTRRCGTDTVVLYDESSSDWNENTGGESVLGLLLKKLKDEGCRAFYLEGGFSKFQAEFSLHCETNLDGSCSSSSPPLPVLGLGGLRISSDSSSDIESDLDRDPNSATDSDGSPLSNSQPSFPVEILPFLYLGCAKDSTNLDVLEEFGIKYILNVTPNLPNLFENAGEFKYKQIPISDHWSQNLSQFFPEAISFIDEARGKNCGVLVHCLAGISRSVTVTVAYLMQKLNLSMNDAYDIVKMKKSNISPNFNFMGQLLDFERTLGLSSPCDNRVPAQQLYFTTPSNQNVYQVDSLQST

Compound: CC1CCN(c2ncnc3c2cnn3Cc2ccc(Cl)cc2)CC1
- cell count [1]: 549
- inhibition [1]: -8.1% (inactive)
- inhibition [2]: 2.1% (inactive)
- nuclei count [2]: 135%
- z-score [3, 10]: -0.011
- z-score [3, 11]: 0.63
- z-score [3, 12]: 0.724
- inhibition [4]: 13.9% (inactive)
- fluorescence slope [5]: -0.348 (inactive)
- NADPH fluorescence slope [6]: -1.7e-05 (inactive)
- fluorescence slope [7]: 0.00585 (inactive)
- outcome [8]: inactive
- inhibition [9]: 4.22% (inactive)

Compound: CC(C)CCNc1nc2c(cc1C#N)COC(C)(C)C2
- cell count [1]: 536
- inhibition [1]: -6.5% (inactive)
- inhibition [2]: -22.1% (inactive)
- nuclei count [2]: 143%
- z-score [3, 10]: 1.89
- z-score [3, 11]: -0.595
- z-score [3, 12]: -1.16
- inhibition [4]: 22.1% (inactive)
- fluorescence slope [5]: -0.426 (inactive)
- NADPH fluorescence slope [6]: -5.9e-05 (inactive)
- fluorescence slope [7]: 0.00455 (inactive)
- outcome [8]: inactive
- inhibition [9]: -19.8% (inactive)

Compound: O=C(C(c1ccccc1)N1CCOCC1)N1CCOCC1 (configuration not stated)
- cell count [1]: 733
- inhibition [1]: -13.6% (inactive)
- inhibition [2]: -25.3% (inactive)
- nuclei count [2]: 159%
- z-score [3, 10]: -0.0327
- z-score [3, 11]: 1.84
- z-score [3, 12]: -0.87
- inhibition [4]: -9.53% (inactive)
- fluorescence slope [5]: -0.431 (inactive)
- NADPH fluorescence slope [6]: -2.2e-05 (inactive)
- fluorescence slope [7]: 0.00553 (inactive)
- outcome [8]: inactive
- inhibition [9]: -3.52% (inactive)

Compound: COC(=O)NCC12CC3CC(C1)CC(CNC(=O)OC)(C3)C2
- cell count [1]: 541
- inhibition [1]: 2.3% (inactive)
- inhibition [2]: -75% (inactive)
- nuclei count [2]: 122%
- z-score [3, 10]: 0.785
- z-score [3, 11]: 1.4
- z-score [3, 12]: -1.34
- inhibition [4]: 5.42% (inactive)
- fluorescence slope [5]: -0.467 (inactive)
- NADPH fluorescence slope [6]: -0.0001 (inactive)
- fluorescence slope [7]: 0.00455 (inactive)
- outcome [8]: inactive
- inhibition [9]: -5.97% (inactive)

Compound: O=C(O)c1cc2sccc2s1
- cell count [1]: 643
- inhibition [1]: 0% (inactive)
- inhibition [2]: 23.1% (inactive)
- nuclei count [2]: 160%
- z-score [3, 10]: 0.481
- z-score [3, 11]: -0.0742
- z-score [3, 12]: -0.912
- inhibition [4]: -6.48% (inactive)
- fluorescence slope [5]: -0.465 (inactive)
- NADPH fluorescence slope [6]: -2.7e-05 (inactive)
- fluorescence slope [7]: 0.005 (inactive)
- outcome [8]: inactive
- inhibition [9]: -3.38% (inactive)

Compound: COc1ccccc1C1CC(c2ccc(Cl)cc2)Nc2nc(N)nn21 (configuration not stated)
- cell count [1]: 404
- inhibition [1]: 0% (inactive)
- inhibition [2]: -104% (inactive)
- nuclei count [2]: 146%
- z-score [3, 10]: -0.136
- z-score [3, 11]: -0.282
- z-score [3, 12]: -0.582
- inhibition [4]: 11.9% (inactive)
- fluorescence slope [5]: -0.459 (inactive)
- NADPH fluorescence slope [6]: -0.000104 (inactive)
- fluorescence slope [7]: 0.00483 (inactive)
- outcome [8]: inactive
- inhibition [9]: -3.22% (inactive)

Compound: CCC(NC(=O)Nn1cnnc1)(C(F)(F)F)C(F)(F)F
- cell count [1]: 726
- inhibition [1]: 3.1% (inactive)
- inhibition [2]: -59.3% (inactive)
- nuclei count [2]: 185%
- z-score [3, 10]: -0.283
- z-score [3, 11]: -1.06
- z-score [3, 12]: 1.12
- inhibition [4]: 1.98% (inactive)
- fluorescence slope [5]: -0.49 (inactive)
- NADPH fluorescence slope [6]: -6.6e-05 (inactive)
- fluorescence slope [7]: 0.00453 (inactive)
- outcome [8]: inactive
- inhibition [9]: 19.5% (inactive)

Compound: O=c1[nH]cnc2c1cnn2Cc1ccccc1
- cell count [1]: 509
- inhibition [1]: -2.1% (inactive)
- inhibition [2]: -58.3% (inactive)
- nuclei count [2]: 145%
- z-score [3, 10]: 0.233
- z-score [3, 11]: -0.586
- z-score [3, 12]: 0.288
- inhibition [4]: -3.97% (inactive)
- fluorescence slope [5]: -0.354 (inactive)
- NADPH fluorescence slope [6]: -5.1e-05 (inactive)
- fluorescence slope [7]: 0.00657 (inactive)
- outcome [8]: inactive
- inhibition [9]: -9.15% (inactive)

Compound: CCC(C(=O)Nc1nccs1)(C(F)(F)F)C(F)(F)F
- cell count [1]: 719
- inhibition [1]: -18.9% (inactive)
- inhibition [2]: -106% (inactive)
- nuclei count [2]: 203%
- z-score [3, 10]: 0.755
- z-score [3, 11]: 0.213
- z-score [3, 12]: 0.296
- inhibition [4]: 5.95% (inactive)
- fluorescence slope [5]: -0.49 (inactive)
- NADPH fluorescence slope [6]: -6.4e-05 (inactive)
- fluorescence slope [7]: 0.00509 (inactive)
- outcome [8]: inactive
- inhibition [9]: 0.594% (inactive)

Compound: CCN1CCc2c(C#N)c(N3CCCCC3)nc(N3CCOCC3)c2C1
- cell count [1]: 567
- inhibition [1]: -7.1% (inactive)
- inhibition [2]: -95.8% (inactive)
- nuclei count [2]: 149%
- z-score [3, 10]: 0.15
- z-score [3, 11]: -1.22
- z-score [3, 12]: 1.09
- inhibition [4]: -2.09% (inactive)
- fluorescence slope [5]: -0.46 (inactive)
- NADPH fluorescence slope [6]: -7.6e-05 (inactive)
- fluorescence slope [7]: 0.00491 (inactive)
- outcome [8]: inactive
- inhibition [9]: 20.3% (inactive)

Compound: CC(C)Cc1[nH]c(=O)c(C#N)c2c1COC(C)(C)C2
- cell count [1]: 568
- inhibition [1]: -11.1% (inactive)
- inhibition [2]: -69.9% (inactive)
- nuclei count [2]: 141%
- z-score [3, 10]: 0.028
- z-score [3, 11]: -0.951
- z-score [3, 12]: -0.389
- inhibition [4]: -13.3% (inactive)
- fluorescence slope [5]: -0.43 (inactive)
- NADPH fluorescence slope [6]: -5.3e-05 (inactive)
- fluorescence slope [7]: 0.00369 (inactive)
- outcome [8]: inactive
- inhibition [9]: 23.1% (inactive)

Compound: Cn1c(OCc2cccnc2)nc2c1c(=O)n(Cc1ccccc1)c(=O)n2C
- cell count [1]: 719
- inhibition [1]: -11.2% (inactive)
- inhibition [2]: -145% (inactive)
- nuclei count [2]: 176%
- z-score [3, 10]: 1.38
- z-score [3, 11]: -0.255
- z-score [3, 12]: -1.04
- inhibition [4]: 25.8% (inactive)
- fluorescence slope [5]: -0.489 (inactive)
- NADPH fluorescence slope [6]: -5.3e-05 (inactive)
- fluorescence slope [7]: 0.00844 (inactive)
- outcome [8]: inactive
- inhibition [9]: 21.1% (inactive)

Compound: CCOc1ccc(/C(O)=C2/C(=O)C(=O)N(c3cc(C)on3)C2c2ccc(C(=O)OC)cc2)cc1 (configuration not stated)
- cell count [1]: 391
- inhibition [1]: -0.4% (inactive)
- inhibition [2]: -27.6% (inactive)
- nuclei count [2]: 105%
- z-score [3, 10]: -0.142
- z-score [3, 11]: 1.45
- z-score [3, 12]: -0.188
- inhibition [4]: 9.37% (inactive)
- fluorescence slope [5]: -0.419 (inactive)
- NADPH fluorescence slope [6]: -1.9e-05 (inactive)
- fluorescence slope [7]: 0.00438 (inactive)
- outcome [8]: inactive
- inhibition [9]: 11.4% (inactive)

Compound: C#CC1CN(Cc2ccccc2)CC(C#C)N1C (configuration not stated)
- cell count [1]: 690
- inhibition [1]: -3% (inactive)
- inhibition [2]: 9% (inactive)
- nuclei count [2]: 156%
- z-score [3, 10]: -0.126
- z-score [3, 11]: -0.517
- z-score [3, 12]: 1.32
- inhibition [4]: -7.67% (inactive)
- fluorescence slope [5]: -0.44 (inactive)
- NADPH fluorescence slope [6]: -3.5e-05 (inactive)
- fluorescence slope [7]: 0.00453 (inactive)
- outcome [8]: inactive
- inhibition [9]: -0.669% (inactive)
